Laboratory results from PMC12530853 (RSC Advances, 2025).
Converted amounts (≈) assume the structure as drawn.

Legend:
Assay type in all cases: cell-based
C. albicans ATCC 14053 = experiment: Minimum inhibitory concentration; settings: Candida albicans, ATCC14053, read-out: Minimum inhibitory concentration (MIC) C. albicans ATCC 14053
Method in brief: (§1)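 Exponential-phase yeast were washed three times in PBS and suspended at 1 × 10^3 CFU/mL in RPMI 1640. Test compound and fluconazole comparator were twofold serially diluted in microplates, each concentration in triplicate wells. Growth was read as OD600, from which the MIC was determined.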

C. albicans ATCC 10231 = experiment: Minimum inhibitory concentration; settings: Candida albicans, ATCC10231, read-out: Minimum inhibitory concentration (MIC) C. albicans ATCC 10231
Method in brief: as §1

[1] = system: CYP24A1 mRNA in HEK293T cells; experiment: CYP24A1 mRNA levels by quantitative PCR; settings: 10^−9 M; 24 h; HEK293T cells

Compound: Cc1ccc(C=Nc2nc[nH]n2)c(O)c1 [3a, 2-{[(1H-1,2,4-Triazol-3-yl)imino]methyl}-5-methylphenol]
- MIC (C. albicans ATCC 14053): 128 µg/mL (≈ 633 µM)
- MIC (C. albicans ATCC 10231): 64 µg/mL (≈ 316 µM)

Compound: C=C1/C(=C\C=C2/CCC[C@]3(C)[C@@H]([C@H](C)CCCC(C)(C)O)CC[C@@H]23)C[C@@H](O)C[C@@H]1O [1,25(OH)2D3, 1,25-dihydroxyvitamin D3, reference compound]
- CYP24A1 mRNA levels, 1,25(OH)2D3 alone [1]: significantly increased

Compound: Oc1ccc(C=Nc2ncn[nH]2)cc1 [3k, 4-{[(1H-1,2,4-Triazol-5-yl)imino]methyl}phenol]
- MIC (C. albicans ATCC 14053): > 256 µg/mL
- MIC (C. albicans ATCC 10231): > 256 µg/mL

Compound: O=C(O)c1ccc(C=Nc2ncn[nH]2)cc1 [3l, 4-{[(1H-1,2,4-Triazol-5-yl)imino]methyl}benzoic acid]
- MIC (C. albicans ATCC 14053): > 256 µg/mL
- MIC (C. albicans ATCC 10231): > 256 µg/mL

Compound: C(=Nc1ncn[nH]1)c1ccncc1 [3h, 1-(Pyridin-4-yl)-N-(1H-1,2,4-triazol-5-yl)methanimine]
- MIC (C. albicans ATCC 14053): > 256 µg/mL
- MIC (C. albicans ATCC 10231): > 256 µg/mL

Compound: C(=Nc1ncn[nH]1)c1ccc(-c2ccccc2)cc1 [3f, 1-[(1,1′-Biphenyl)-4-yl]-N-(1H-1,2,4-triazol-5-yl)methanimine]
- MIC (C. albicans ATCC 14053): 128 µg/mL (≈ 516 µM)
- MIC (C. albicans ATCC 10231): 128 µg/mL (≈ 516 µM)

Compound: CS(=O)(=O)c1ccc(C=Nc2ncn[nH]2)cc1 [3e, 1-[4-(Methylsulfonyl)phenyl]-N-(1H-1,2,4-triazol-5-yl)methanimine]
- MIC (C. albicans ATCC 14053): 128 µg/mL (≈ 511 µM)
- MIC (C. albicans ATCC 10231): 128 µg/mL (≈ 511 µM)
